Results published in ChEMBL document CHEMBL3779815, “Synthesis of newer 1,2,3-triazole linked chalcone and flavone hybrid compounds and evaluation of their antimicrobial and cytotoxic activities” (Eur J Med Chem, 2016).
Values after ≈ are worked out from the molar mass of the structure shown.

Columns and labels:
Candida parapsilosis = assay: Antifungal activity against Candida parapsilosis ATCC 22019 after 18 to 24 hrs by micro-dilution method; type: functional; conditions: Lodderomyces parapsilosis
How it was run: (§1)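 Microdilution MIC run as the antibacterial protocol but on Sabouraud dextrose […] pH 7.3±0.2; compounds 100 to 0.78 μg/mL in twofold steps; saline-prepared inocula 1-2 × 10⁷ cfu/mL, 0.01 mL added; 37 °C aerobic, 18-24 h; MIC read as lowest concentration without visible growth or turbidity; fluconazole reference.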

Staphylococcus aureus = assay: Antibacterial activity against Staphylococcus aureus […] after 18 to 24 hrs by micro-dilution method; type: functional
Enterococcus faecalis = assay: Antibacterial activity against Enterococcus faecalis ATCC 29212 after 18 to 24 hrs by micro-dilution assay; type: functional
Plasmodium falciparum = assay: Antimalarial activity against erythrocytic stage of chloroquine sensitive Plasmodium falciparum 3D7 assessed as inhibition of parasitemia after 48 hrs by Giemsa staining based microscopic analysis; type: functional, organism-based; conditions: 3D7, 48 h
How it was run: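 Asynchronous culture on human O⁺ erythrocytes, 1-1.5% parasitemia, 4% hematocrit, RPMI-1640 with HEPES, NaHCO₃, glutamine, gentamycin, Albumax II; drug 0.10-100 μg/mL, 48 h, 37 °C, medium changed at 24 h; triplicate wells; Giemsa thin smears, about 4,000 erythrocytes counted at 1,000X; % parasitemia inhibition versus control gives IC50.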

Pseudomonas aeruginosa = assay: Antibacterial activity against Pseudomonas aeruginosa […] after 18 to 24 hrs by micro-dilution method; type: functional
Candida tropicalis = assay: Antifungal activity against Candida tropicalis ATCC 750 after 18 to 24 hrs by micro-dilution method; type: functional; how it was run: as §1
Shigella boydii = assay: Antibacterial activity against Shigella boydii clinical isolate after 18 to 24 hrs by micro-dilution method; type: functional
Escherichia coli = assay: Antibacterial activity against Escherichia coli ATCC 35218 after 18 to 24 hrs by micro-dilution method; type: functional
Klebsiella pneumoniae = assay: Antibacterial activity against Klebsiella pneumoniae ATCC 27736 after 18 to 24 hrs by micro-dilution method; type: functional
Aspergillus niger = assay: Antifungal activity against Aspergillus niger clinical isolate after 18 to 24 hrs by micro-dilution method; type: functional; how it was run: as §1
Aspergillus fumigatus = assay: Antifungal activity against Aspergillus fumigatus clinical isolate after 18 to 24 hrs by micro-dilution method; type: functional; how it was run: as §1
Arthrodermataceae = assay: Antifungal activity against Dermatophyte clinical isolate after 18 to 24 hrs by micro-dilution method; type: functional; how it was run: as §1
Candida albicans [1] = assay: Antifungal activity against Candida albicans clinical isolate after 18 to 24 hrs by micro-dilution method; type: functional; how it was run: as §1
[2] = Cytotoxicity against human HuH7 cells after 72 hrs by MTT assay; type: cell-based, Huh-7
How it was run: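 Huh-7 cells, 4 × 10³/well in DMEM with 10% FBS and penicillin-streptomycin-glutamine; eight 2-fold dilutions 100-0.78 μg/mL, 72 h; MTT added 2-4 h, then isopropanol/Triton X-100/HCl solubilization 2 h dark, RT; absorbance 570 nm; CC50 as mean of at least two experiments in duplicate.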

Candida albicans [3] = assay: Antifungal activity against Candida albicans ATCC 90028 after 18 to 24 hrs by micro-dilution method; type: functional; how it was run: as §1
Cryptococcus neoformans = assay: Antifungal activity against Cryptococcus neoformans clinical isolate after 18 to 24 hrs by micro-dilution method; type: functional; how it was run: as §1

Structure (SMILES)	MIC (Candida parapsilosis)	MIC (Staphylococcus aureus)	MIC (Enterococcus faecalis)	IC50 (Plasmodium falciparum)	MIC (Pseudomonas aeruginosa)	MIC (Candida tropicalis)	MIC (Shigella boydii)	MIC (Escherichia coli)	MIC (Klebsiella pneumoniae)	MIC (Aspergillus niger)	MIC (Aspergillus fumigatus)	MIC (Arthrodermataceae)	MIC (Candida albicans [1])	MIC (Candida albicans [3])	MIC (Cryptococcus neoformans)	CC50 at 72 h [2]
C[C@@H]1CC[C@H]2[C@@H](C)C(=O)O[C@@H]3O[C@@]4(C)CC[C@@H]1[C@]32OO4 [ARTEMISININ]	–	–	–	0.00112 µg/mL (≈ 0.00396 µM)	–	–	–	–	–	–	–	–	–	–	–	> 100 µg/mL
COc1cc(O)c(C(=O)/C=C/c2ccc(OC)c(OCc3cn(-c4ccc(F)cc4F)nn3)c2)c(OC)c1	> 100 µg/mL	100 µg/mL (≈ 191 µM)	25 µg/mL (≈ 47.8 µM)	9.54 µg/mL (≈ 18.2 µM)	> 100 µg/mL	> 100 µg/mL	12.5 µg/mL (≈ 23.9 µM)	50 µg/mL (≈ 95.5 µM)	> 100 µg/mL	50 µg/mL (≈ 95.5 µM)	50 µg/mL (≈ 95.5 µM)	> 100 µg/mL	> 100 µg/mL	> 100 µg/mL	> 100 µg/mL	> 100 µg/mL
COc1cc(O)c(C(=O)/C=C/c2ccc(OCc3cn(-c4ccc(Cl)cc4)nn3)c(OC)c2)c(OC)c1	12.5 µg/mL (≈ 23.9 µM)	> 100 µg/mL	> 100 µg/mL	5.08 µg/mL (≈ 9.73 µM)	> 100 µg/mL	6.25 µg/mL (≈ 12 µM)	> 100 µg/mL	> 100 µg/mL	> 100 µg/mL	25 µg/mL (≈ 47.9 µM)	25 µg/mL (≈ 47.9 µM)	12.5 µg/mL (≈ 23.9 µM)	6.25 µg/mL (≈ 12 µM)	12.5 µg/mL (≈ 23.9 µM)	12.5 µg/mL (≈ 23.9 µM)	> 100 µg/mL
COc1cc(O)c(C(=O)/C=C/c2ccc(OC)c(OCc3cn(-c4ccc(Cl)cc4)nn3)c2)c(OC)c1	12.5 µg/mL (≈ 23.9 µM)	> 100 µg/mL	100 µg/mL (≈ 192 µM)	11 µg/mL (≈ 21.1 µM)	> 100 µg/mL	6.25 µg/mL (≈ 12 µM)	> 100 µg/mL	100 µg/mL (≈ 192 µM)	> 100 µg/mL	25 µg/mL (≈ 47.9 µM)	25 µg/mL (≈ 47.9 µM)	12.5 µg/mL (≈ 23.9 µM)	12.5 µg/mL (≈ 23.9 µM)	12.5 µg/mL (≈ 23.9 µM)	12.5 µg/mL (≈ 23.9 µM)	> 100 µg/mL

Second part, led by results:

MIC (Candida parapsilosis)	MIC (Staphylococcus aureus)	MIC (Enterococcus faecalis)	IC50 (Plasmodium falciparum)	MIC (Pseudomonas aeruginosa)	MIC (Candida tropicalis)	MIC (Shigella boydii)	MIC (Escherichia coli)	MIC (Klebsiella pneumoniae)	MIC (Aspergillus niger)	MIC (Aspergillus fumigatus)	MIC (Arthrodermataceae)	MIC (Candida albicans [1])	MIC (Candida albicans [3])	MIC (Cryptococcus neoformans)	Structure (SMILES)	CC50 at 72 h [2]
> 100 µg/mL	> 100 µg/mL	> 100 µg/mL	4.79 µg/mL (≈ 9.19 µM)	> 100 µg/mL	> 100 µg/mL	> 100 µg/mL	> 100 µg/mL	> 100 µg/mL	> 100 µg/mL	> 100 µg/mL	> 100 µg/mL	> 100 µg/mL	> 100 µg/mL	> 100 µg/mL	COc1cc(OC)c2c(=O)cc(-c3ccc(OCc4cn(-c5ccc(F)cc5F)nn4)c(OC)c3)oc2c1	> 100 µg/mL
> 100 µg/mL	> 100 µg/mL	50 µg/mL (≈ 92.6 µM)	2.74 µg/mL (≈ 5.07 µM)	100 µg/mL (≈ 185 µM)	> 100 µg/mL	25 µg/mL (≈ 46.3 µM)	50 µg/mL (≈ 92.6 µM)	> 100 µg/mL	100 µg/mL (≈ 185 µM)	> 100 µg/mL	> 100 µg/mL	> 100 µg/mL	> 100 µg/mL	> 100 µg/mL	COc1cc(O)c(C(=O)/C=C/c2ccc(OCc3cn(-c4ccc(F)c(Cl)c4)nn3)c(OC)c2)c(OC)c1	> 100 µg/mL
> 100 µg/mL	12.5 µg/mL (≈ 17.9 µM)	12.5 µg/mL (≈ 17.9 µM)	11.3 µg/mL (≈ 16.2 µM)	12.5 µg/mL (≈ 17.9 µM)	> 100 µg/mL	25 µg/mL (≈ 35.8 µM)	6.25 µg/mL (≈ 8.96 µM)	12.5 µg/mL (≈ 17.9 µM)	> 100 µg/mL	> 100 µg/mL	> 100 µg/mL	> 100 µg/mL	> 100 µg/mL	> 100 µg/mL	COc1cc(OC)c2c(=O)cc(-c3ccc(OCc4cn(-c5ccc(Cl)cc5)nn4)c(OCc4cn(-c5ccc(Cl)cc5)nn4)c3)oc2c1	> 100 µg/mL
